Assay results taken from ChEMBL document CHEMBL1155362, “Synthesis, characterization and derivatization of some novel types of mono- and bis-imidazolidineiminothiones and imidazolidineiminodithiones with antitumor, antiviral, antibacterial and antifungal activities--part I” (Eur J Med Chem, 2009).
Converted amounts (≈) assume the structure as drawn.

Tests used:
Salmonella typhi [1] = assay: Antimicrobial activity against Salmonella typhi NCIMB 9331 by macrotube dilution assay; format: functional, Salmonella enterica subsp. enterica serovar Typhi; conditions: Salmonella enterica
Candida albicans [2] = assay: Antifungal activity against Candida albicans IMRU 3669 at 1 mg/ml by agar disk diffusion assay; format: functional; conditions: read-out: DIZ
Summary of the method: (§1)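 Fungi maintained on Czapek's Dox agar; agar well diffusion with 1 cm wells and […] of each concentration (1, 2.5, 5 mg/mL) in DMF; inhibition zone diameter measured.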

Staphylococcus aureus [3] = assay: Antimicrobial activity against Staphylococcus aureus NCTC 7447 by macrotube dilution assay; format: functional
Aspergillus niger [4] = assay: Antifungal activity against Aspergillus niger Ferm-BAM C-21 at 2.5 mg/ml by agar disk diffusion assay; format: functional; conditions: read-out: DIZ; summary of the method: as §1
Pseudomonas aeruginosa [5] = assay: Antibacterial activity against Pseudomonas aeruginosa NCIB 9016 at 2.5 mg/ml by agar disk diffusion assay; format: functional; conditions: Pseudomonas aeruginosa, NCIB 9016; read-out: DIZ
Bacillus subtilis [6] = assay: Antimicrobial activity against Bacillus subtilis NCTC 1040 by macrotube dilution assay; format: functional
Aspergillus niger [7] = assay: Antifungal activity against Aspergillus niger Ferm-BAM C-21 at 1 mg/ml by agar disk diffusion assay; format: functional; conditions: read-out: DIZ; summary of the method: as §1
Candida albicans [8] = assay: Antifungal activity against Candida albicans IMRU 3669 at 5 mg/ml by agar disk diffusion assay; format: functional; conditions: Candida albicans, IMRU 3669; read-out: DIZ; summary of the method: as §1
Bacillus subtilis [9] = assay: Antibacterial activity against Bacillus subtilis NCIB 3610 at 1 mg/ml by agar disk diffusion assay; format: functional; conditions: Bacillus subtilis, NCIB 3610; read-out: DIZ
Candida albicans [10] = assay: Antifungal activity against Candida albicans IMRU 3669 by macrotube dilution assay; format: functional
Summary of the method: (§2)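 Macrotube twofold dilution per NCCLS/CLSI guidelines for fungi; 2 mg compound in 2.0 mL DMF, serially diluted across 14 tubes of Czapek's Dox medium, with a control tube; inoculum added to halve the concentration; 30 °C for 72 h; MIC is the lowest concentration without visible growth.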

Klebsiella pneumoniae = assay: Antimicrobial activity against Klebsiella pneumoniae NCIMB 9111 by macrotube dilution assay; format: functional
Bacillus subtilis [11] = assay: Antibacterial activity against Bacillus subtilis NCIB 3610 at 5 mg/ml by agar disk diffusion assay; format: functional; conditions: Bacillus subtilis, NCIB 3610; read-out: DIZ
Pseudomonas aeruginosa [12] = assay: Antibacterial activity against Pseudomonas aeruginosa NCIB 9016 at 1 mg/ml by agar disk diffusion assay; format: functional; conditions: Pseudomonas aeruginosa, NCIB 9016; read-out: DIZ
Aspergillus niger [13] = assay: Antifungal activity against Aspergillus niger Ferm-BAM C-21 at 5 mg/ml by agar disk diffusion assay; format: functional; conditions: read-out: DIZ; summary of the method: as §1
Aspergillus niger [14] = assay: Antifungal activity against Aspergillus niger Ferm-BAM C-21 by macrotube dilution assay; format: functional; summary of the method: as §2
Pseudomonas aeruginosa [15] = assay: Antibacterial activity against Pseudomonas aeruginosa NCIB 9016 at 5 mg/ml by agar disk diffusion assay; format: functional; conditions: Pseudomonas aeruginosa, NCIB 9016; read-out: DIZ
Candida albicans [16] = assay: Antifungal activity against Candida albicans IMRU 3669 at 2.5 mg/ml by agar disk diffusion assay; format: functional; conditions: read-out: DIZ; summary of the method: as §1
Bacillus subtilis [17] = assay: Antibacterial activity against Bacillus subtilis NCIB 3610 at 2.5 mg/ml by agar disk diffusion assay; format: functional; conditions: Bacillus subtilis, NCIB 3610; read-out: DIZ
Staphylococcus aureus [18] = assay: Antibacterial activity against Staphylococcus aureus NCTC 7447 at 5 mg/ml by agar disk diffusion assay; format: functional; conditions: read-out: DIZ
Escherichia coli = assay: Antibacterial activity against Escherichia coli NCTC 10416 at 5 mg/ml by agar disk diffusion assay; format: functional; conditions: read-out: DIZ
Human alphaherpesvirus 1 = assay: Antiviral activity against HSV1 infected african green monkey Vero cells at 10^-3 dilution of 5 mg/ml by plaque formation assay; format: functional
Summary of the method: (§3)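 Compound dilutions prepared from a 5 mg/mL DMSO stock, using the maximum non-toxic dilution for Vero cells over 3 days; 0.1 mL virus (10³) mixed with 0.1 mL compound for 1 h at room temperature; mixture inoculated onto washed Vero monolayers in 12-well plates and adsorbed at 37 °C; 2× MEM/agarose overlay applied; read-out % reduction in plaque count versus untreated virus control.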

Bacillus subtilis [19] = assay: Antibacterial activity against Bacillus subtilis NCTC 1040 at 5 mg/ml by agar disk diffusion assay; format: functional; conditions: read-out: DIZ
Hepatovirus A = assay: Antiviral activity against HAV infected african green monkey Vero cells at 10^-3 dilution of 5 mg/ml by plaque formation assay; format: functional; summary of the method: as §3
Coxsackievirus B4 = assay: Antiviral activity against Coxsackievirus B4 infected african green monkey Vero cells at 10^-3 dilution of 5 mg/ml by plaque formation assay; format: functional; summary of the method: as §3
Salmonella typhi [20] = assay: Antibacterial activity against Salmonella typhi NCIMB 9331 at 5 mg/ml by agar disk diffusion assay; format: functional, Salmonella enterica subsp. enterica serovar Typhi; conditions: Salmonella enterica, read-out: DIZ

N=C1C(=S)N(c2ccc(I)cc2)C(=S)N1c1ccc(I)cc1
MIC (Salmonella typhi [1]): 1.95 µg/mL (≈ 3.55 µM) | zone of inhibition at 1000 µg/mL (Candida albicans [2]): 19 mm | MIC (Staphylococcus aureus [3]): 15.6 µg/mL (≈ 28.4 µM) | zone of inhibition at 2500 µg/mL (Aspergillus niger [4]): 15 mm | zone of inhibition at 2500 µg/mL (Pseudomonas aeruginosa [5]): 17 mm | MIC (Bacillus subtilis [6]): 3.9 µg/mL (≈ 7.1 µM) | zone of inhibition at 1000 µg/mL (Aspergillus niger [7]): 12 mm | zone of inhibition at 5000 µg/mL (Candida albicans [8]): 21 mm | zone of inhibition at 1000 µg/mL (Bacillus subtilis [9]): 19 mm | MIC (Candida albicans [10]): 1.95 µg/mL (≈ 3.55 µM) | MIC (Klebsiella pneumoniae): 7.8 µg/mL (≈ 14.2 µM) | zone of inhibition at 5000 µg/mL (Bacillus subtilis [11]): 24 mm | zone of inhibition at 1000 µg/mL (Pseudomonas aeruginosa [12]): 15 mm | zone of inhibition at 5000 µg/mL (Aspergillus niger [13]): 17 mm | MIC (Aspergillus niger [14]): 0.49 µg/mL (≈ 0.892 µM) | zone of inhibition at 5000 µg/mL (Pseudomonas aeruginosa [15]): 20 mm | zone of inhibition at 2500 µg/mL (Candida albicans [16]): 20 mm | zone of inhibition at 2500 µg/mL (Bacillus subtilis [17]): 21 mm

N=C1C(=S)N(c2ccc(I)cc2)C(=O)N1c1ccc2c(c1)Cc1ccccc1-2
zone of inhibition at 5000 µg/mL (Staphylococcus aureus [18]): 13.5 mm | zone of inhibition at 5000 µg/mL (Escherichia coli): 15 mm | Activity (Human alphaherpesvirus 1): 70% | zone of inhibition at 5000 µg/mL (Candida albicans [8]): 13 mm | zone of inhibition at 5000 µg/mL (Bacillus subtilis [19]): 13.5 mm | Activity (Hepatovirus A): 50% | Activity (Coxsackievirus B4): 50% | zone of inhibition at 5000 µg/mL (Salmonella typhi [20]): 17 mm
